Legend:
[1] = Toxicity day survivors expressed as number of animals that survived to day five/ number of test animals under control group B at a dose of 50 mg/kg; 6 survived out of 6; assay type: functional, Mus musculus
[2] = Toxicity day survivors expressed as number of animals that survived to day five/ number of test animals under control group B at a dose of 12.5 mg/kg; 6 survived out of 6; assay type: functional, Mus musculus
[3] = Percent increase in life span of test animals compared to untreated tumor-bearing control group B animals at a dose of 50 mg/kg; assay type: functional; conditions: Mus musculus
[4] = Toxicity day survivors expressed as number of animals that survived to day five/ number of test animals under control group B at a dose of 25 mg/kg; 6 survived out of 6; assay type: functional, Mus musculus
[5] = Percent increase in life span of test animals compared to untreated tumor-bearing control group B animals at a dose of 100 mg/kg; assay type: functional; conditions: Mus musculus
P388 [6] = test: Log cell population relative to cell population at the beginning of treatment compared to control group B at a dose of 100 mg/kg; assay type: functional, Mus musculus
[7] = Toxicity day survivors expressed as number of animals that survived to day five/ number of test animals under control group B at a dose of 100 mg/kg; 6 survived out of 6; assay type: functional, Mus musculus
P388 [8] = test: Log cell population relative to cell population at the beginning of treatment compared to control group B at a dose of 50 mg/kg; assay type: functional, Mus musculus
[9] = Antileukemic activity against Murine P388 lymphocytic leukemia, body weight difference of the test animals compared to control group B animals at a dose of 25 mg/kg; assay type: functional, Mus musculus; design: unit not given here
In short: (§1)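 CD2F1 mice implanted intraperitoneally with ascitic fluid carrying ca. 1×10^6 P388 cells, under the NCI protocol. Dosing was intraperitoneal, starting 24 h after inoculation, then every 24 h for five doses in total. The body weight difference of treated mice is taken against untreated controls. Toxicity day survivors are the mice alive at day five out of those tested.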

[10] = Percent increase in life span of test animals compared to untreated tumor-bearing control group B animals at a dose of 25 mg/kg; assay type: functional; conditions: Mus musculus
P388 [11] = test: Log cell population relative to cell population at the beginning of treatment compared to control group B at a dose of 25 mg/kg; assay type: functional, Mus musculus
[12] = Percent increase in life span of test animals compared to untreated tumor-bearing control group B animals at a dose of 12.5 mg/kg; assay type: functional; conditions: Mus musculus
[13] = Antileukemic activity against Murine P388 lymphocytic leukemia, body weight difference of the test animals compared to control group B animals at a dose of 12.5 mg/kg; assay type: functional, Mus musculus; design: unit not given here; in short: as §1
[14] = Antileukemic activity against Murine P388 lymphocytic leukemia, body weight difference of the test animals compared to control group B animals at a dose of 100 mg/kg; assay type: functional, Mus musculus; design: unit not given here; in short: as §1
[15] = Antileukemic activity against Murine P388 lymphocytic leukemia, body weight difference of the test animals compared to control group B animals at a dose of 50 mg/kg; assay type: functional, Mus musculus; design: unit not given here; in short: as §1
P388 [16] = test: Log cell population relative to cell population at the beginning of treatment compared to control group B at a dose of 12.5 mg/kg; assay type: functional, Mus musculus
[17] = Antileukemic activity against Murine P388 lymphocytic leukemia, body weight difference of the test animals compared to control group C animals at a dose of 100 mg/kg; assay type: functional, Mus musculus; design: unit not given here; in short: as §1
[18] = Percent increase in life span of test animals compared to untreated tumor-bearing control group C animals at a dose of 200 mg/kg; assay type: functional; conditions: Mus musculus
[19] = Percent increase in life span of test animals compared to untreated tumor-bearing control group C animals at a dose of 100 mg/kg; assay type: functional; conditions: Mus musculus
[20] = Toxicity day survivors expressed as number of animals that survived to day five/ number of test animals under control group C at a dose of 100 mg/kg; 6 survived out of 6; assay type: functional, Mus musculus
[21] = Antileukemic activity against Murine P388 lymphocytic leukemia, body weight difference of the test animals compared to control group C animals at a dose of 50 mg/kg; assay type: functional, Mus musculus; design: unit not given here; in short: as §1
P388 [22] = test: Log cell population relative to cell population at the beginning of treatment compared to control group A at a dose of 50 mg/kg; assay type: functional, Mus musculus
[23] = Toxicity day survivors expressed as number of animals that survived to day five/ number of test animals under control group C at a dose of 200 mg/kg; 6 survived out of 6; assay type: functional, Mus musculus
[24] = Toxicity day survivors expressed as number of animals that survived to day five/ number of test animals under control group C at a dose of 25 mg/kg; 6 survived out of 6; assay type: functional, Mus musculus
[25] = Antileukemic activity against Murine P388 lymphocytic leukemia, body weight difference of the test animals compared to control group C animals at a dose of 25 mg/kg; assay type: functional, Mus musculus; in short: as §1
[26] = Percent increase in life span of test animals compared to untreated tumor-bearing control group C animals at a dose of 25 mg/kg; assay type: functional; conditions: Mus musculus
[27] = Percent increase in life span of test animals compared to untreated tumor-bearing control group C animals at a dose of 50 mg/kg; assay type: functional; conditions: Mus musculus
P388 [28] = test: Log cell population relative to cell population at the beginning of treatment compared to control group C at a dose of 25 mg/kg; assay type: functional, Mus musculus
[29] = Antileukemic activity against Murine P388 lymphocytic leukemia, body weight difference of the test animals compared to control group C animals at a dose of 200 mg/kg; assay type: functional, Mus musculus; in short: as §1
P388 [30] = test: Log cell population relative to cell population at the beginning of treatment compared to control group C at a dose of 100 mg/kg; assay type: functional, Mus musculus
[31] = Toxicity day survivors expressed as number of animals that survived to day five/ number of test animals under control group C at a dose of 50 mg/kg; 6 survived out of 6; assay type: functional, Mus musculus
P388 [32] = test: Log cell population relative to cell population at the beginning of treatment compared to control group C at a dose of 200 mg/kg; assay type: functional, Mus musculus

**Q.** What does the source list for `Cc1c(COC(=O)NC(C)C)c(COC(=O)NC(C)C)c2n1CS(=O)(=O)C2`?
**A.** TDS [1]: 6; TDS [2]: 6; ILS at 50 mg/kg [3]: 84%; TDS [4]: 6; ILS at 100 mg/kg [5]: 118%; KE (P388 [6]): >6.77; TDS [7]: 6; KE (P388 [8]): 4.71; BWD [9]: -1.8; ILS at 25 mg/kg [10]: 59%; KE (P388 [11]): 2.39; ILS at 12.5 mg/kg [12]: 42%; BWD [13]: -1.1; BWD [14]: -4; BWD [15]: -1.8; KE (P388 [16]): 0.85

**Q.** For `CNC(=O)OCc1c(COC(=O)NC)c2n(c1C)C[S+]([O-])C2` (configuration not stated), which BWD [17] is on record?
**A.** 0.8

**Q.** What about the ILS at 200 mg/kg [18] of the same compound?
**A.** 15%

**Q.** And the ILS at 100 mg/kg [19]?
**A.** 22%

**Q.** What about the TDS [20] of the same compound?
**A.** 6

**Q.** And the BWD [21]?
**A.** 1.1

**Q.** What about the KE (P388 [22]) of the same compound?
**A.** -0.09

**Q.** And the TDS [23]?
**A.** 6

**Q.** And the TDS [24]?
**A.** 6

**Q.** What about the BWD [25] of the same compound?
**A.** 0

**Q.** And the ILS at 25 mg/kg [26]?
**A.** 13%

**Q.** And the ILS at 50 mg/kg [27]?
**A.** 13%

**Q.** And the KE (P388 [28])?
**A.** -0.09

**Q.** And the BWD [29]?
**A.** 0.4

**Q.** And the KE (P388 [30])?
**A.** -0.05

**Q.** What about the TDS [31] of the same compound?
**A.** 6

**Q.** What about the KE (P388 [32]) of the same compound?
**A.** -0.08

From ChEMBL document CHEMBL1123648, “Synthesis, chemical reactivity, and antileukemic activity of 5-substituted 6,7-bis(hydroxymethyl)pyrrolo[1,2-c]thiazole biscarbamates and the corresponding sulfoxides and sulfones” (1987)
